Source: PubChem
HIF activator: HIF pathway transcriptional activators, primary screen, cell-based, U2OS HRE-luciferase, luminescence; actives 0.32% (n = 300,000); U2OS HRE-luciferase reporter; normalized: DMSO 0%, desferrioxamine 100%; activation, % at 7.5 µM (by protocol);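 active means mean activation of at least 10% of the iron chelator positive control signal, with at least half of replicates also reaching 10%; inconclusive means mean and replicate majority disagree about reaching 10%; inactive means mean and most replicates under 10%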
T cruzi inh: inhibitors of intracellular T. cruzi growth, primary screen, luminescence, NIH3T3 host cells; T. cruzi beta-gal in NIH3T3, 90 h; inhibition, % (concentration not given with the values); actives 1.4% (n = 300,000);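 active means mean inhibition across valid replicates above about 55%, limit read from the data; inconclusive means mean below that limit but half or more replicates reach it; inactive means mean below it, under half of replicates reach it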;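 further: signal also drops with host cell toxicity which is not excluded here; 0% = plate median of DMSO wells and 100% = zero luminescence signal; higher percent means less beta-gal luminescence so fewer parasites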
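compound dosing = single 50 nL compound addition per well in DMSO | material = NIH/3T3 host cells with β-galactosidase reporter T. cruzi | input = 5,000 host fibroblasts per well | timing = ≥90 h infection period, 3 h prior cell attachment | read-out basis = percent inhibition of parasite-derived β-gal signal | detection = GalScreen β-gal luminescence, detergent lysis, 60 min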
Calb FLC: C. albicans growth inhibition with fluconazole, primary screen, CaCi-2 strain, Alamar Blue fluorescence; C. albicans CaCi-2 (fluconazole-resistant clinical isolate) + fluconazole, 48 h; growth inhibition, % (concentration not given with the values); actives 0.57% (n = 300,000); AID 1979, 2009;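 active means growth inhibition above about 58% in most replicates, limit read from the data, passing the limit was not always enough; inconclusive means exactly half the replicates above a set limit; inactive means most replicates below a set limit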;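 further: all wells also contain fluconazole at 8 µg/ml as a sub-toxic cotreatment; 0% = median of DMSO wells and 100% = median of geldanamycin control wells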
HSF-1 act: HSF-1 activators, primary screen, NIH3T3-HGL cells, MG132 stress, luminescence, single point; activation, % at 9 µM; NIH3T3-HGL HSF-1 luciferase reporter, 8 h; 100% = twice DMSO control signal; actives 1.7% (n = 300,000);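 active means mean replicate activation of at least 50% with a set share of replicates each reaching 50%; inconclusive means only one of those two conditions met; inactive means mean below 50% and too few replicates reaching it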;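 further: 0% = median of the neutral control wells and 100% = twice that signal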
HSF1 inhib: HSF1 inhibitors in luciferase reporter cells, primary screen, cell-based, NIH3T3, luminescence | NIH3T3-HGL HSE-luciferase, MG132-induced, luminescence 8 h; active compounds read low | activity change, negative = inhibition, % at 7.5 µM (by protocol) | actives 0.77% (n = 300,000);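 active means more than half of replicate wells show activity change below -50%, luminescence cut by over half; inconclusive means some wells, but at most half, below -50%; inactive means no replicate well below -50%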;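 further: luciferase reports HSF-1 transcriptional activity via heat shock element; 0% = median of DMSO wells and -100% = zero luminescence signal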
* = called active by the depositor; ? = inconclusive; . = no result given. Only some compounds are listed: those with a hit (about 4.4% of all), similar ones and a draw of the others.

SMILES	HIF activator	T cruzi inh	Calb FLC	HSF-1 act	HSF1 inhib
O=C(CCN1C(=O)S/C(=C\C=C\c2ccccc2)C1=O)Nc1ccc(O)cc1	5	-18	-8	100*	69
Cc1ccc(Cc2ccc(C(=O)NNC(N)=S)o2)cc1	0	-2	24	6	-5
COc1cccc(/C=N/N2CCN(c3ccncc3S(=O)(=O)N3CCCCC3)CC2)c1	0	66*	1	5	1
CC(=O)Nc1ccc(CN2CCCC(C(=O)c3cccc(C(F)(F)F)c3)C2)cc1 (stereo not given)	0	20	-7	-27	-7
CC(NCC(=O)NCCc1ccc(S(N)(=O)=O)cc1)c1ccc(F)cc1 (stereo not given)	0	7	1	52*	8
NC(=O)NC(=O)COC(=O)c1sc2ccccc2c1Cl	1	-21	0	-7	-1
COc1ccc(C2c3ccc4ccccc4c3Oc3ncn(CCN4CCOCC4)c(=N)c32)cc1 (stereo not given)	0	36	101*	39	16
O=c1c2ccccc2sn1-c1ccccc1	-3	65*	-1	-3	-3
O=C(NCc1n[nH]c(=S)n1-c1cccc(Cl)c1)c1ccc(S(=O)(=O)N2CCCCC2)cc1	0	6	13	-11	-9
COc1cccc(C2Nc3ccccc3C(=O)N2c2ccc(F)cc2)c1O (stereo not given)	4	-10	-1	67*	32
Oc1ccc2ccccc2c1C=NNc1ccccn1	.	.	.	70*	70*
Cc1ccc(NC(=O)c2ccccc2NS(=O)(=O)c2ccc(Cl)s2)cc1	1	-38	78*	8	-8
COC(=O)CSc1nc2cc(OC)ccc2cc1C#N	3	-6	20	58*	31
CCCCCOc1ccc(Cn2ccnc2)cc1[N+](=O)[O-]	0	62*	22	14	-1
Cc1cc(C)c(C#N)c(SCc2nnc(-c3ccccc3)o2)n1	-3	3	-8	-88	-85*
COc1cc(C2C3=C(COC3=O)Oc3cc4c(cc32)OCO4)cc(OC)c1O (stereo not given)	.	.	.	46	46
CCCc1ccc(OCc2nc(-c3ccc(NC(=O)c4ccco4)cc3)no2)cc1	0	15	-1	16	16
Cc1cc(Nc2c(C)n(C)n(-c3ccccc3)c2=O)n2c(nc3ccccc32)c1C#N	0	-13	14	13	3
CCn1c(CNc2ccc(Cl)cc2)nnc1SCc1ccccc1	-3	0	-9	-4	7
CCc1ccc(NC(=O)C2CCCN2S(=O)(=O)c2ccc3c(c2)C(C)(C)C(=O)N3C)cc1 (stereo not given)	0	-4	3	8	3
c1ccc(-c2csc(Nc3nc(N4CCOCC4)nc(N4CCOCC4)n3)n2)cc1	0	61*	1	-36	-28
C=CCNC(=S)NNC(=O)c1ccc(OCCC)cc1	0	9	11	-10	0
CCOc1c(Cl)cc(CNc2ccc(N3CCCC3)cc2)cc1OC	0	63*	5	-18	-9
COc1ccc(OC2OC3COC(C)(C)OC3C(O)C2NC(C)=O)cc1 (stereo not given)	0	-8	-34	-13	4
COc1ccc(C(=O)NCCS(=O)(=O)NCCc2ccccc2)cc1	2	-1	0	41	22
SMILES	HIF activator	T cruzi inh	Calb FLC	HSF-1 act	HSF1 inhib
COC(=O)Cn1cnc2scc(-c3ccc(C)cc3)c2c1=O	1	0	10	-10	-8
Oc1ccc(N=Nc2ccccc2)o1	0	-6	0	30	19
CCCN(CCC)C(=S)NC1CC2C=CC1C2 (stereo not given)	0	2	3	52*	30
CNC(=S)NNC(=O)c1cccc(N(C)C)c1	0	-12	-3	0	-1
CN1CCN(c2ccc(S(=O)(=O)N3CCCCC3)cc2[N+](=O)[O-])CC1	0	68*	-2	-4	-8
COCCCn1c(SCc2ccccc2)nc2cc(OC)c(OC)cc2c1=N	0	56*	16	11	-7
Cc1cc(-c2cn3ccccc3n2)c(C)n1-c1ccccc1	2	62*	1	-13	3
